Measured values: ChEMBL document CHEMBL1795299, “Pyrrolo[2,3-c]azepine derivatives: a new class of potent protein tyrosine phosphatase 1B inhibitors” (Bioorg Med Chem Lett, 2011)
Active and inactive are the calls of the source. The rule behind the calls is not given here.

What follows are compounds tested against T1, Tyrosine-protein phosphatase non-receptor type 1 (Homo sapiens, UniProt P18031) (assay: Inhibition of human recombinant PTP1B assessed as inhibition of para-nitrophenyl phosphate to para-nitrophenol conversion by spectrophotometry).
T1 sequence (P18031 whole entry): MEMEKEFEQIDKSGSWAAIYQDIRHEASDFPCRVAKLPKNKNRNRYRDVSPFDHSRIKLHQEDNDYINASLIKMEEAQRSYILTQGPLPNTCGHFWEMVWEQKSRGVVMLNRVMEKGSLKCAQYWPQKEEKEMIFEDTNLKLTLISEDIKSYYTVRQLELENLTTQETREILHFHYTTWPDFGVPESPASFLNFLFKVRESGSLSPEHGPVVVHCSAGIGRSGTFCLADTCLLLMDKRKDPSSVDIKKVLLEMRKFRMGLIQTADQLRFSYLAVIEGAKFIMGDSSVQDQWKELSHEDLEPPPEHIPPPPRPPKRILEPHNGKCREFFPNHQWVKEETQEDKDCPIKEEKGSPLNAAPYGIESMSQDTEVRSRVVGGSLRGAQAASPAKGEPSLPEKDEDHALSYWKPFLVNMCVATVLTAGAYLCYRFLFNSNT
In short: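 Recombinant human GST-PTP1B, from E. coli BL21 pellets purified on a GST bead column, converts pNPP to p-nitrophenol, measured at 405 nm. Compounds were dissolved in 100% DMSO and tested over a dose series. IC50 came from a sigmoidal dose-response curve with variable slope. BPV(phen) served as the reference.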

Row | SMILES | IC50 [µM]
1 | COc1ccc(-c2ccc(Cn3ccc4c3C(=O)NCC/C4=N\Nc3ccccn3)cc2)cc1 | 14.9
2 | CCCCOc1ccc(-c2ccc(Cn3ccc4c3C(=O)NCCC4=O)cc2)cc1 | 16.4
3 | COc1ccc(-c2ccc(Cn3c4c(c5ccccc53)C(=O)CCNC4=O)cc2)cc1 | 13.9

These compounds were tested against T2, Tyrosine-protein phosphatase non-receptor type 1 (Homo sapiens) (UniProt P18031) (assay: Inhibition of human recombinant PTP1B assessed as inhibition of para-nitrophenyl phosphate to para-nitrophenol conversion at 100 uM by spectrophotometry).
T2 sequence (whole entry): T1 sequence (P18031 whole entry)
In short: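 GST-tagged human PTP1B, expressed in E. coli BL21 and purified on GST beads, hydrolyses pNPP to p-nitrophenol, read as absorbance at 405 nm. Compounds were dissolved in 100% DMSO, and the inhibitory rate was recorded. BPV(phen) served as the reference.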

Row | SMILES | inhibition
4 | N#Cc1ccccc1-c1ccc(Cn2ccc3c2C(=O)NCCC3=O)cc1 | inactive
5 | O=C1CCNC(=O)c2c1ccn2-c1ccc(C(F)(F)F)cc1 | inactive
6 | O=C1CCNC(=O)c2c1ccn2Cc1ccccc1 | inactive
7 | COc1ccc(-c2ccc(Cn3ccc4c3C(=O)N(C)CCC4=O)cc2)cc1 | Active
8 | COc1ccc(-c2ccc(Cn3ccc4c3C(=O)NCC/C4=N\Nc3ccccn3)cc2)cc1 | Active
9 | CC(=O)c1ccc(-n2ccc3c2C(=O)NCCC3=O)cc1 | inactive
10 | CCCCOc1ccc(-c2ccc(Cn3ccc4c3C(=O)NCCC4=O)cc2)cc1 | Active
11 | O=C1CCNC(=O)c2[nH]ccc21 | Active
12 | O=C1NCCC(O)c2ccn(Cc3ccccc3)c21 (centres undefined) | inactive
13 | COc1ccc(-c2ccc(Cn3c4c(c5ccccc53)C(=O)CCNC4=O)cc2)cc1 | Active
14 | O=C1c2c(ccn2Cc2ccccc2)/C(=N/O)CCN1Cc1ccccc1 | inactive
15 | O=C1CCNC(=O)c2c1ccn2-c1ccccc1 | inactive
16 | O=C1NCCC(O)c2ccn(Cc3ccc(-c4ccccc4)cc3)c21 (centres undefined) | inactive
17 | O=C1CCNC(=O)c2c1ccn2Cc1ccc(-c2ccccc2)cc1 | inactive
18 | O=C1CCNC(=O)c2c1ccn2Cc1ccc(-c2ccc(O)cc2)cc1 | Active
19 | Cc1ccc(-c2ccc(Cn3ccc4c3C(=O)NCCC4=O)cc2)cc1 | Active
20 | O=C1NCC=Cc2ccn(Cc3ccccc3)c21 | inactive
21 | O=C1CCN(Cc2ccccc2)C(=O)c2c1ccn2Cc1ccccc1 | inactive
22 | COc1ccc(-c2ccc(Cn3ccc4c3C(=O)NCCC4=O)cc2)cc1 | Active
23 | O=C1CCNC(=O)c2c1ccn2Cc1ccc(-c2cccc(O)c2)cc1 | inactive
24 | CCc1ccc(-n2ccc3c2C(=O)NCCC3=O)cc1 | inactive
25 | Nc1cccc(-c2ccc(Cn3ccc4c3C(=O)NCCC4=O)cc2)c1 | inactive
26 | COc1ccc(-n2ccc3c2C(=O)NCCC3=O)cc1 | inactive
27 | NC(=O)c1ccccc1-c1ccc(Cn2ccc3c2C(=O)NCCC3=O)cc1 | inactive
28 | O=C1CCNC(=O)c2c1ccn2-c1ccc(-c2ccccc2)cc1 | inactive
29 | CCCOc1ccc(-c2ccc(Cn3ccc4c3C(=O)NCCC4=O)cc2)cc1 | Active
